Results published in ChEMBL document CHEMBL4715838, “Novel diosgenin derivatives containing 1,3,4-oxadiazole/thiadiazole moieties as potential antitumor agents: Design, synthesis and cytotoxic evaluation” (Eur J Med Chem, 2020).
The source made the active and inactive calls. The calls are words filed in the database; no cut-off is given here.

Tests used:
A549 [1] = test: Induction of mitochondrial depolarization in human A549 cells assessed as depolarized cell population at 30 uM measured after 48 hrs by JC1 dye based flow cytometry (reference value: 0.4%); assay type: functional
A549 [2] = test: Induction of apoptosis in human A549 cells assessed as early apoptotic cells at 15 uM after 48 hrs by AnnexinV-FITC/propidium iodide staining based flow cytometry analysis (reference value: 0.5 to 2.3 %); assay type: functional
A549 [3] = test: Induction of mitochondrial depolarization in human A549 cells assessed as increase in depolarized cell population measured after 48 hrs by JC1 dye based flow cytometry; assay type: functional; settings: dose 15-30 µM
A549 [4] = test: Induction of apoptosis in human A549 cells assessed as nuclear fragmentation at 15 to 30 uM measured after 48 hrs by DAPI staining based fluorescence microscopic analysis; assay type: functional, cell-based; settings: dose 15-30 µM
Procedure, shortened: (§1)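 A549 plated at 2×10^5 cells/well and grown 24 h. Treated 48 h with test compound (15 or 30 μM) or diosgenin (30 μM); vehicle control 0.1% DMSO. Fixed in 4% formaldehyde 1 h at 4 °C, stained with 5 μM DAPI for 10 min at 37 °C in the dark, and viewed by fluorescence microscopy.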

A549 [5] = test: Induction of apoptosis in human A549 cells assessed as late apoptotic cells at 30 uM after 48 hrs by AnnexinV-FITC/propidium iodide staining based flow cytometry analysis (reference value: 1 to 3.1 %); assay type: functional
A549 [6] = test: Induction of apoptosis in human A549 cells assessed as cell rounding at 15 to 30 uM measured after 48 hrs by phase contrast microscopic analysis; assay type: functional, cell-based; settings: dose 15-30 µM
Procedure, shortened: (§2)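 A549 seeded at 2×10^5 cells/well and allowed to settle 24 h. Then exposed 48 h to test compound (15 or 30 μM) or diosgenin (30 μM); controls received 0.1% DMSO. Cell shape examined by phase contrast microscopy.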

A549 [7] = test: Induction of mitochondrial depolarization in human A549 cells assessed as depolarized cell population at 15 uM measured after 48 hrs by JC1 dye based flow cytometry (reference value: 0.4%); assay type: functional
A549 [8] = test: Induction of apoptosis in human A549 cells assessed as increase in cleaved PARP expression at 7.5 to 30 uM by Western blot analysis; assay type: functional, cell-based; settings: dose 7.5-30 µM
Procedure, shortened: (§3)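 A549 treated with compound (0, 7.5, 15, 30 μM) or diosgenin (0, 15, 30 μM), lysed in RIPA and boiled 10 min. 30 μg protein run on 10% SDS-PAGE, blotted to nitrocellulose, blocked in 5% BSA. Primary antibodies used at 1:1000, HRP secondary at 1:5000 for 2 h, ECL detection. β-actin served as loading control.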

MCF7 = test: Cytotoxicity against human MCF7 cells assessed as reduction in cell viability measured after 48 hrs by MTT assay; assay type: functional, cell-based; settings: MCF7, 48 h
Procedure, shortened: (§4)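 Cells in DMEM with 10% FBS, penicillin/streptomycin, 37 °C, 5% CO2. Seeded at 5×10^3 per well directly into medium holding graded concentrations of sample and incubated 48 h. MTT (5 mg/mL in PBS) added for 4 h, medium replaced with DMSO, absorbance read at 492 nm. IC50 taken as the concentration giving 50% inhibition of proliferation; three replicates, means ± SD.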

HepG2 [9] = test: Potency index, ratio of diosgenin IC50 to test compound IC50 for cytotoxicity against human HepG2 cells assessed as reduction in cell viability; assay type: functional
HepG2 [10] = test: Cytotoxicity against human HepG2 cells assessed as reduction in cell viability measured after 48 hrs by MTT assay; assay type: functional, cell-based; settings: HepG2, 48 h; procedure, shortened: as §4
A549 [11] = test: Cytotoxicity against human A549 cells assessed as reduction in cell viability measured after 48 hrs by MTT assay; assay type: functional, cell-based; settings: A549, 48 h; procedure, shortened: as §4
HCT-116 = test: Cytotoxicity against human HCT-116 cells assessed as reduction in cell viability measured after 48 hrs by MTT assay; assay type: functional, cell-based; settings: HCT-116, 48 h; procedure, shortened: as §4
A549 [12] = test: Induction of apoptosis in human A549 cells assessed as cell shrinkage at 15 to 30 uM measured after 48 hrs by phase contrast microscopic analysis; assay type: functional, cell-based; settings: dose 15-30 µM; procedure, shortened: as §2
A549 [13] = test: Induction of apoptosis in human A549 cells assessed as chromatin condensation at 15 to 30 uM measured after 48 hrs by DAPI staining based fluorescence microscopic analysis; assay type: functional, cell-based; settings: dose 15-30 µM; procedure, shortened: as §1
A549 [14] = test: Induction of apoptosis in human A549 cells assessed as increase in cyto-c expression by Western blot analysis; assay type: functional, cell-based; settings: dose 7.5-30 µM; procedure, shortened: as §3
A549 [15] = test: Induction of apoptosis in human A549 cells assessed as late apoptotic cells at 15 uM after 48 hrs by AnnexinV-FITC/propidium iodide staining based flow cytometry analysis (reference value: 1 to 3.1 %); assay type: functional
A549 [16] = test: Induction of apoptosis in human A549 cells assessed as increase in Bax expression by Western blot analysis; assay type: functional, cell-based; settings: dose 7.5-30 µM; procedure, shortened: as §3
A549 [17] = test: Induction of apoptosis in human A549 cells assessed as decrease in Bcl-2 expression by Western blot analysis; assay type: functional, cell-based; settings: dose 7.5-30 µM; procedure, shortened: as §3
A549 [18] = test: Induction of apoptosis in human A549 cells assessed as early apoptotic cells at 30 uM after 48 hrs by AnnexinV-FITC/propidium iodide staining based flow cytometry analysis (reference value: 0.5 to 2.3 %); assay type: functional
A549 [19] = test: Induction of apoptosis in human A549 cells assessed as membrane blebbing at 15 to 30 uM measured after 48 hrs by phase contrast microscopic analysis; assay type: functional, cell-based; settings: dose 15-30 µM; procedure, shortened: as §2
A549 [20] = test: Induction of apoptosis in human A549 cells assessed as formation of apoptotic bodies at 15 to 30 uM measured after 48 hrs by phase contrast microscopic analysis; assay type: functional, cell-based; settings: dose 15-30 µM; procedure, shortened: as §2
A549 [21] = test: Induction of apoptosis in human A549 cells assessed as increase in cleaved caspase 3 expression at 7.5 to 30 uM by Western blot analysis; assay type: functional, cell-based; settings: dose 7.5-30 µM; procedure, shortened: as §3
A549 [22] = test: Potency index, ratio of diosgenin IC50 to test compound IC50 for cytotoxicity against human A549 cells assessed as reduction in cell viability; assay type: functional
A549 [23] = test: Induction of apoptosis in human A549 cells assessed as increase in cleaved caspase 9 expression at 7.5 to 30 uM by Western blot analysis; assay type: functional, cell-based; settings: dose 7.5-30 µM; procedure, shortened: as §3
GES1 = test: Cytotoxicity against human GES1 cells assessed as reduction in cell viability measured after 48 hrs by MTT assay; assay type: cell-based; settings: GES1, 48 h; procedure, shortened: as §4
A549 [24] = test: Induction of apoptosis in human A549 cells assessed as increase in cleaved caspase 9 expression at 15 to 30 uM by Western blot analysis; assay type: functional, cell-based; settings: dose 15-30 µM; procedure, shortened: as §3
A549 [25] = test: Induction of apoptosis in human A549 cells assessed as formation of apoptotic bodies at 30 uM measured after 48 hrs by phase contrast microscopic analysis; assay type: functional, cell-based; procedure, shortened: as §2
A549 [26] = test: Induction of apoptosis in human A549 cells assessed as increase in cleaved PARP expression at 15 to 30 uM by Western blot analysis; assay type: functional, cell-based; settings: dose 15-30 µM; procedure, shortened: as §3
A549 [27] = test: Induction of apoptosis in human A549 cells assessed as cell shrinkage at 30 uM measured after 48 hrs by phase contrast microscopic analysis; assay type: functional, cell-based; procedure, shortened: as §2
A549 [28] = test: Induction of apoptosis in human A549 cells assessed as cell rounding at 30 uM measured after 48 hrs by phase contrast microscopic analysis; assay type: functional, cell-based; procedure, shortened: as §2
A549 [29] = test: Induction of apoptosis in human A549 cells assessed as membrane blebbing at 30 uM measured after 48 hrs by phase contrast microscopic analysis; assay type: functional, cell-based; procedure, shortened: as §2
A549 [30] = test: Induction of apoptosis in human A549 cells assessed as increase in cleaved caspase 3 expression at 15 to 30 uM by Western blot analysis; assay type: functional, cell-based; settings: dose 15-30 µM; procedure, shortened: as §3

| Structure (SMILES) | IC50 (MCF7) | Ratio IC50 (HepG2 [9]) | IC50 (HepG2 [10]) | IC50 (A549 [11]) | IC50 (HCT-116) | IC50 (GES1) | further results |
| --- | --- | --- | --- | --- | --- | --- | --- |
| CC(=O)O[C@H]1CC[C@@]2(C)C(=CC[C@H]3[C@@H]4C[C@@H]5O[C@H](CC[C@H](C)c6nnc(-c7cccnc7)s6)[C@@H](C)[C@@H]5[C@@]4(C)CC[C@@H]32)C1 | > 100 µM | 2.9 | 11.7 µM | 3.93 µM | 29.6 µM | 420 µM | Activity (A549 [1]): 26%; Activity (A549 [2]): 21%; Activity (A549 [3]): Dose-dependent effect; Activity (A549 [4]): Active; Activity (A549 [5]): 21.3%; Activity (A549 [6]): Active; Activity (A549 [7]): 7.5%; Activity (A549 [8]): Active; Activity (A549 [12]): Active; Activity (A549 [13]): Active; Activity (A549 [14]): Dose-dependent effect; Activity (A549 [15]): 15.1%; Activity (A549 [16]): Dose-dependent effect; Activity (A549 [17]): Dose-dependent effect; Activity (A549 [18]): 60%; Activity (A549 [19]): Active; Activity (A549 [20]): Active; Activity (A549 [21]): Active; Ratio IC50 (A549 [22]): 6.7; Activity (A549 [23]): Active |
| C[C@H]1[C@H]2[C@H](C[C@H]3[C@@H]4CC=C5C[C@@H](O)CC[C@]5(C)[C@H]4CC[C@]23C)O[C@@H]1CC[C@H](C)c1nnc(-c2cccc3ccccc23)s1 | 63.8 µM | 1.02 | 32.9 µM | 18.3 µM | 46.6 µM | 201 µM | – |
| CC(=O)O[C@H]1CC[C@@]2(C)C(=CC[C@H]3[C@@H]4C[C@@H]5O[C@H](CC[C@@H](C)c6nnc(-c7ccccc7)o6)[C@@H](C)[C@@H]5[C@@]4(C)CC[C@@H]32)C1 | > 100 µM | – | 63.2 µM | 84.5 µM | > 100 µM | 82.3 µM | – |
| C[C@H]1[C@H]2[C@H](C[C@H]3[C@@H]4CC=C5C[C@@H](O)CC[C@]5(C)[C@H]4CC[C@]23C)O[C@@H]1CC[C@@H](C)c1nnc(-c2cccnc2)o1 | > 100 µM | – | > 100 µM | 98.1 µM | > 100 µM | 199 µM | – |
| C[C@H]1[C@H]2[C@H](C[C@H]3[C@@H]4CC=C5C[C@@H](O)CC[C@]5(C)[C@H]4CC[C@]23C)O[C@@H]1CC[C@@H](C)c1nnc(-c2ccccc2)s1 | 27.4 µM | 1.05 | 32.1 µM | 15 µM | 48.9 µM | 527 µM | – |
| C[C@H]1[C@H]2[C@H](C[C@H]3[C@@H]4CC=C5C[C@@H](O)CC[C@]5(C)[C@H]4CC[C@]23C)O[C@@H]1CC[C@H](C)c1nnc(-c2cccc3ccccc23)o1 | 69.7 µM | – | 29.2 µM | 31.3 µM | > 100 µM | 298 µM | – |
| C[C@@H]1CC[C@@]2(OC1)O[C@H]1C[C@H]3[C@@H]4CC=C5C[C@@H](O)CC[C@]5(C)[C@H]4CC[C@]3(C)[C@H]1[C@@H]2C [DISOGENIN] | 23.9 µM | – | 33.9 µM | 26.4 µM | 49.1 µM | 101 µM | Activity (A549 [2]): 2.3%; Activity (A549 [24]): inactive; Activity (A549 [25]): inactive; Activity (A549 [5]): 2%; Activity (A549 [26]): inactive; Activity (A549 [15]): 3.1%; Activity (A549 [27]): inactive; Activity (A549 [28]): inactive; Activity (A549 [18]): 2.5%; Activity (A549 [29]): inactive; Activity (A549 [30]): inactive |
| Cc1nnc([C@H](C)CC[C@H]2O[C@H]3C[C@H]4[C@@H]5CC=C6C[C@@H](O)CC[C@]6(C)[C@H]5CC[C@]4(C)[C@H]3[C@@H]2C)s1 | 33.8 µM | – | 33.2 µM | 36.7 µM | 48.9 µM | 107 µM | – |
